In the library only some 1.7% were active in any assay of this set; here they are far more common.
APJ antagonist = APJ receptor antagonism; CHO-K1 APJ beta-arrestin complementation, luminescence; inhibition, % at 20 µM; 0.32% of 330,000 active; AID 2521;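 active means inhibition above about 40% at 20 µM, limit read from the data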;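 further: cells challenged with 10 nM apelin-13 agonist together with compound; plate controls were apelin-13 plus DMSO wells for no effect and DMSO wells lacking apelin-13 for full effect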
CXCR6 inh = CXCR6 (human) receptor inhibition; 0.36% of 360,000 active; AID 602244; CHO-K1 PathHunter CXCR6 beta-arrestin, luminescence; inhibition, % at 20 µM; O00574; in the data active means inhibition above about 34%, passing the limit was not always enough;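 further: antagonist mode with CXCL16 agonist at 10 nM final; 0% = 10 nM CXCL16 with DMSO and 100% = unstimulated wells without agonist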
CCR6 antagonist = antagonists of human CCR6 receptor | AID 493098 | CHO-K1 CCR6 PathHunter beta-arrestin, luminescence, CCL20-stimulated | 0.49% of 340,000 active | P51684 | inhibition, % at 20 µM;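 active means compounds whose inhibition of the agonist-driven luminescence signal at 20 µM reaches about 50%, limit read from the data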;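 further: cells stimulated with CCL20 at 14 nM final; plate controls were DMSO with CCL20 for no effect and DMSO without agonist for full effect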
B2AR ag = human beta-2 adrenergic receptor agonism by FAP; 0.43% of 340,000 active; response, % (test concentration not listed); Am2.2-beta2AR cells, FAP receptor internalization, flow cytometry;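 active means response above a set limit, near 3 SD of response in nonfluorescent compounds, cut at about 42% in these data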
Target sequence (P07550 whole entry, looked up): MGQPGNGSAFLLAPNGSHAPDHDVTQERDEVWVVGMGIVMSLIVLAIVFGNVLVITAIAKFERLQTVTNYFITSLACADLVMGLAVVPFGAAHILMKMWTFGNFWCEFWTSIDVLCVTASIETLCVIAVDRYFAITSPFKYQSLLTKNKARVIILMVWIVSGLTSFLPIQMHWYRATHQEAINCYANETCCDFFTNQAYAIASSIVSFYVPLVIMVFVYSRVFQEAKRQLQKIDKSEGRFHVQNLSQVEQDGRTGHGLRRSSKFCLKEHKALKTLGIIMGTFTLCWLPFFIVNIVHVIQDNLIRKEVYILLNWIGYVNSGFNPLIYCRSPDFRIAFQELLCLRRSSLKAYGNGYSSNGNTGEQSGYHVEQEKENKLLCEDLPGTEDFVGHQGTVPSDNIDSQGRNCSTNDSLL
PfG6PD inh = PfG6PD (Plasmodium falciparum) enzyme inhibition | PfGluPho enzyme, NADPH resazurin-diaphorase fluorescence | inhibition, % at 20 µM | 0.78% of 350,000 active;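 active means inhibition reaching at least a set limit at 20 µM in the primary screen, cut at about 59% in these data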;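 further: 0% = DMSO wells with substrate and 100% = DMSO wells lacking glucose-6-phosphate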
APJ ag = agonists of human APJ apelin receptor; P35414; CHO-K1 APJ PathHunter beta-arrestin, luminescence; 0% DMSO wells, 100% apelin; activation, % at 20 µM; 0.11% of 330,000 active; AID 2520;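 active means activation more than six SD over the plate average, tested at 20 µM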;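 further: 0% = DMSO alone and 100% = apelin-13 at 10 nM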
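Test system – PathHunter CHO-K1 APJ (AGTRL-1) beta-arrestin reporter cells · Input – 1000 cells/well · Compound – single test compound dose, 20 µM final, 1% DMSO · Times – compound stimulation 90 min at 25 °C, detection 60 min · Technique – beta-gal luminescence · Read-out basis – APJ–arrestin association signal · Control set – negative DMSO alone, positive Apelin-13 at 10 nM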
CXCR6 antag conf = confirmation of human CXCR6 receptor antagonists | shares compounds with CXCR6 inh | CHO-K1 CXCR6 PathHunter beta-arrestin, luminescence | inhibition, % at 20 µM | 65% of 700 active | AID 602409;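 active means mean inhibition over four retests above 40%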;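 further: receptor stimulated with 10 nM CXCL16 agonist; beta-galactosidase fragment complementation upon beta-arrestin recruitment to receptor; plate controls were CXCL16 plus DMSO for no effect and DMSO without CXCL16 for full effect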
The depositor's hits bear a star; nt = not tested or not shown.

SMILES	APJ antagonist	CXCR6 inh	CCR6 antagonist	B2AR ag	PfG6PD inh	APJ ag	CXCR6 antag conf
Cc1ccccc1Nc1cc(C)c2c(O)cccc2n1	-6	-5	1	0	16	-1	nt
Cn1nc([N+](=O)[O-])nc1Sc1cccc2cccnc12	-4	44*	38	7	25	-2	41*
O=C(/C=C/c1cccc([N+](=O)[O-])c1)c1ccc([N+](=O)[O-])o1	nt	95*	105*	67*	98*	nt	98*
Cc1ccc(Cl)cc1Nc1nc(N2CCOCC2)nc(N2CCOCC2)n1	4	8	13	3	11	0	nt
Cc1ccc(Cc2c(-c3cccc(Br)c3)nc3c(Cl)cc(C(F)(F)F)cn23)cc1	nt	-13	nt	nt	nt	nt	nt
CN(CC(=O)Nc1ccccc1Br)C(=O)c1ccc(-c2ccc(Cl)cc2)o1	-2	0	12	0	14	-2	nt
CCCC(=O)N1CCC(Cc2ccccc2)CC1	4	9	1	0	1	2	nt
CCOC1=C2[C@@H](CN(S(=O)(=O)c3ccc(C)cc3)[C@H]2c2ccccc2F)[C@H]2C(=O)N(c3ccccc3)C(=O)[C@H]2C1	nt	-3	nt	nt	nt	nt	nt
CCn1c(C)nc2cc(C(=O)N/N=C/c3cccc(OC)c3O)ccc21	-23	-18	8	6	-22	0	nt
COc1cccc(-c2nnc(NC(=O)c3ccc(Cl)s3)o2)c1	20	55*	nt	17	22	-4	46*
COc1ccc(-c2nnnn2C)cc1S(=O)(=O)Nc1ccc(C)cc1C	0	2	12	-11	4	16	nt
C/C=C(\C)C(=O)O[C@@H]([C@H](O)c1cc2ccc(=O)oc2cc1OC)C(C)(C)O	2	-4	9	-7	-1	-3	nt
CCC(C)C(CO)NCCCn1cnc2c(OC)ncnc21 (stereo unspecified)	nt	43*	nt	nt	-18	nt	9
CCC(=O)OCCNc1cc(SCCC(=O)OC)c2nonc2c1[N+](=O)[O-]	20	58*	64*	77*	34	-14	59*
CCCCn1c(N)c(C(=S)NC(=O)CC(C)(C)C)c(=O)n(C)c1=O	38	39*	nt	3	-18	-2	35
O=c1cc(Cn2ccnc2)c2cc(O)ccc2o1	5	-3	0	-8	-15	-3	nt
O=C1CC(c2ccco2)Cc2nc(N3CCc4ccccc4C3)ncc21 (stereo unspecified)	10	44*	29	8	32	-3	-2
CCCn1c(N)c(C(=O)CSc2ncn[nH]2)c(=O)n(C)c1=O	11	-6	7	-5	-2	-1	nt
CCN(CC)c1ccc2cc(-c3nc(-c4cc5ccccc5oc4=O)cs3)c(=O)oc2c1	nt	-6	5	-34	17	nt	nt
Cc1ccc([C@@H]2CC(=O)[C@@H]3CN(S(=O)(=O)c4ccc(C)cc4)[C@H](c4ccccc4)C[C@@H]3N2S(=O)(=O)c2ccc(C)cc2)cc1	nt	1	nt	nt	nt	nt	nt
C=CCn1c(SCc2cccc3ccccc23)nnc1-c1cccnc1	6	10	10	-3	20	0	nt
C/C(=N\NC(=S)NCCc1ccccc1)c1ccc(Cl)cc1Cl	33	54*	nt	-8	3	-8	54*
CN(C)/N=C/c1ccc(P(c2ccc(/C=N/N(C)C)o2)c2ccc(/C=N/N(C)C)o2)o1	4	21	21	4	1	-2	nt
CN(CC(=O)Nc1ccc(F)cc1)C(=O)COC(=O)CN1C(=O)NC2(CCCC2)C1=O	8	46*	3	1	0	1	17
COc1ccc(Nc2ncccc2C(=O)O)cc1	-1	70*	-35	0	-9	1	17
SMILES	APJ antagonist	CXCR6 inh	CCR6 antagonist	B2AR ag	PfG6PD inh	APJ ag	CXCR6 antag conf
C[n+]1ccc(/C=N/Nc2nc(Cl)c(C#N)c(Cl)c2Cl)cc1	37	42*	56*	-5	10	-6	52*
CC1(C)CC[C@]2(C(=O)n3ccnc3)CC[C@]3(C)[C@H](C(=O)C=C4[C@@]5(C)C=C(C#N)C(=O)C(C)(C)[C@@H]5CC[C@]43C)[C@@H]2C1	nt	55*	57*	59*	50	nt	58*
CC1(C)CC(=O)C=C(c2ccc(-c3ccc(S(C)(=O)=O)cc3)cc2)C1=O	nt	-15	nt	nt	8	nt	nt
CCOC(=O)CSc1cccc2cccnc12	37	53*	69*	11	19	-7	65*
Cc1ccc(C(=O)NNC(=S)NC(=O)c2ccccc2)cc1	12	36*	nt	8	-17	-5	44*
O=C(C#Cc1ccccc1)c1ccccc1	nt	71*	nt	nt	28	nt	72*
O=C(N/N=C/c1ccc([N+](=O)[O-])o1)c1sc2ccccc2c1Cl	-21	41*	50	-1	7	-5	43*
C[C@H](CO)N1C[C@H](C)[C@H](CN(C)C(=O)Nc2ccc(F)cc2)OCc2ccccc2-c2c(n(C)c3ccccc23)C1=O	nt	41*	nt	nt	3	nt	20
COc1ccc(CCNC(=O)C2CC(=O)N(c3ccc(C)cc3)C2)cc1OC (stereo unspecified)	8	-3	16	-4	-12	-1	nt
O=C(NNc1ccc(C(F)(F)F)cc1[N+](=O)[O-])c1ccc(NS(=O)(=O)c2ccc(F)cc2)cc1	nt	48*	58*	1	13	nt	39
C=CCN(CC=C)C(=S)NC(=O)c1ccc(-c2ccccc2)cc1	20	53*	nt	-2	-11	-6	73*
Cc1cccc(N(CC(=O)NC2CCCCC2)C(=O)CCCC(=O)Nc2ccccn2)c1C	18	2	15	0	2	-1	nt
O=C(Nc1cccc(N2C(=O)C=CC2=O)c1)c1cccs1	-7	77*	nt	53*	nt	-2	19
Cc1cccnc1NC(=O)Nc1cccc(F)c1	nt	-1	nt	nt	-15	nt	nt
CCCCc1ccc(-n2nnnc2SCC(=O)Nc2cc(OC)c([N+](=O)[O-])cc2C)cc1	7	75*	1	-10	-5	-2	13
COc1cc(C=C2CN(C)C(=O)C2=O)ccc1O	nt	32	nt	nt	36	nt	nt
CCCCC(=O)NC(=S)NNC(=O)c1ccc(OC)cc1	40	46*	69*	7	0	-2	48*
Cc1ccc(NS(=O)(=O)c2cc(NC(=O)C(C)Oc3ccccc3)ccc2C)c(C)c1 (stereo unspecified)	-6	10	6	14	8	0	nt
O=Cc1s/c(=N\S(=O)(=O)c2ccccc2)n(CCCCl)c1Cl	nt	98*	105*	104*	40	nt	104*
Cn1c(CCNS(=O)(=O)c2ccccc2)nnc1SCc1cccnc1	-13	-11	-8	-3	4	-3	nt
